The target of this assay is Heat shock 70 kDa protein 1A (Homo sapiens) (UniProt P0DMV8). The assay is described as follows: Hsp70 gene expression change – cell-based, fluorescence, HeLa, orthogonal assay, late-stage follow-up (AID 651945). Conditions: HeLa Hsp70 mRNA, qRT-PCR, 4 h; at 10 µM; active compounds read high. In short, it runs like this: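 system = HeLa cells, human Hsp70 gene expression | timing = 4 h compound exposure before cell harvest | measured by = Hsp70 and GAPDH transcript levels by qRT-PCR | read-out basis = GAPDH-normalized Hsp70 mRNA fold change versus DMSO | controls = DMSO vehicle-treated cells as baseline reference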
For orientation: In qPCR the cycle at which signal appears reflects the starting amount.

Chain of Heat shock 70 kDa protein 1A (Homo sapiens) (P0DMV8 whole entry, looked up): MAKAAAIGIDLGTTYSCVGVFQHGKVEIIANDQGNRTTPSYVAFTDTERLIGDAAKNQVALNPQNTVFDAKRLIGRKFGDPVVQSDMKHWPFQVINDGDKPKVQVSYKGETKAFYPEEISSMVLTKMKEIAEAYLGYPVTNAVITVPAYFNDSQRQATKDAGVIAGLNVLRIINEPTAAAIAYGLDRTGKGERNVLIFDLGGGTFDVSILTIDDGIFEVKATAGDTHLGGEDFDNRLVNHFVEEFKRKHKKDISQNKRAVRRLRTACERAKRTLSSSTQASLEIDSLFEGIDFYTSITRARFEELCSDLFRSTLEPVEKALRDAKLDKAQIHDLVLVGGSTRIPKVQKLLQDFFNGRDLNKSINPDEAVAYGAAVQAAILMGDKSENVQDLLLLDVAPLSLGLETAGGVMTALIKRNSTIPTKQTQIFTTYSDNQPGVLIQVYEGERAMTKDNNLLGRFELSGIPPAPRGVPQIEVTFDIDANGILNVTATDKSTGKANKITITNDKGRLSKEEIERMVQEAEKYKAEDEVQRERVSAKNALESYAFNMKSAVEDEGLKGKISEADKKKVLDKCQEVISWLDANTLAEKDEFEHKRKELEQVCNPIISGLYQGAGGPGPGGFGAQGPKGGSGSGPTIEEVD

Turning to `COc1ccc(/C=C/C=C2C(=O)NC(=O)NC2=O)cc1`, the fold change is 2.4.
